Results published in ChEMBL document CHEMBL1687776, “Origin and molecular evolution of the determinant of methicillin resistance in staphylococci” (2010).
≈ marks a conversion by molar mass, not a printed value.

Tests used:
[1] = test system: Staphylococcus vitulinus; assay: Antibacterial activity against methicillin-resistant mecA-positive Staphylococcus vitulinus SVMP03 by agar dilution method; format: functional; conditions: Mammaliicoccus vitulinus
Summary of the method: (§1)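 MIC by agar dilution on Mueller-Hinton agar per CLSI guidance; resistance judged against CLSI breakpoints. Strains were animal or food isolates (type strains for S. sciuri subspecies), typed by hsp60 and/or sodA sequencing; mecA homologue carriage checked by PCR with degenerate primers. Agents tested: oxacillin, ampicillin, ceftizoxime, ceftriaxone, cefoxitin.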

[2] = test system: Staphylococcus vitulinus; assay: Antibacterial activity against methicillin-resistant mecA-positive Staphylococcus vitulinus SVMP04 by agar dilution method; format: functional; conditions: Mammaliicoccus vitulinus; summary of the method: as §1
[3] = test system: Staphylococcus vitulinus; assay: Antibacterial activity against methicillin-resistant mecA-positive Staphylococcus vitulinus SVMP05 by agar dilution method; format: functional; conditions: Mammaliicoccus vitulinus; summary of the method: as §1
[4] = test system: Staphylococcus vitulinus; assay: Antibacterial activity against methicillin-resistant mecA-positive Staphylococcus vitulinus SVMP06 by agar dilution method; format: functional; conditions: Mammaliicoccus vitulinus; summary of the method: as §1
[5] = test system: Staphylococcus vitulinus; assay: Antibacterial activity against mecA-negative Staphylococcus vitulinus SVMN01 (ATCC 51145T) by agar dilution method; format: functional; conditions: Mammaliicoccus vitulinus
Summary of the method: (§2)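 MIC by agar dilution on Mueller-Hinton agar following CLSI guidelines. Resistance was assigned using CLSI breakpoints. Agents tested were oxacillin, ampicillin, ceftizoxime, ceftriaxone and cefoxitin. Strains were from animal or food sources and identified by hsp60 and/or sodA sequencing. mecA absence was assessed by PCR with degenerate primers for mecA and its homologues.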

[6] = test system: Staphylococcus vitulinus; assay: Antibacterial activity against mecA-negative Staphylococcus vitulinus SVMN02 by agar dilution method; format: functional; conditions: Mammaliicoccus vitulinus; summary of the method: as §1
[7] = test system: Staphylococcus vitulinus; assay: Antibacterial activity against mecA-negative Staphylococcus vitulinus SVMN03 by agar dilution method; format: functional; conditions: Mammaliicoccus vitulinus; summary of the method: as §2
[8] = test system: Staphylococcus vitulinus; assay: Antibacterial activity against mecA-negative Staphylococcus vitulinus SVMN04 by agar dilution method; format: functional; conditions: Mammaliicoccus vitulinus; summary of the method: as §1
[9] = test system: Staphylococcus vitulinus; assay: Antibacterial activity against mecA-negative Staphylococcus vitulinus SVMN05 by agar dilution method; format: functional; conditions: Mammaliicoccus vitulinus; summary of the method: as §1
[10] = test system: Staphylococcus vitulinus; assay: Antibacterial activity against mecA-negative Staphylococcus vitulinus SVMN06 by agar dilution method; format: functional; conditions: Mammaliicoccus vitulinus; summary of the method: as §1
[11] = test system: Staphylococcus vitulinus; assay: Antibacterial activity against mecA-negative Staphylococcus vitulinus SVMN07 by agar dilution method; format: functional; conditions: Mammaliicoccus vitulinus; summary of the method: as §1
[12] = test system: Staphylococcus vitulinus; assay: Antibacterial activity against mecA-negative Staphylococcus vitulinus SVMN08 by agar dilution method; format: functional; conditions: Mammaliicoccus vitulinus; summary of the method: as §2
[13] = test system: Staphylococcus vitulinus; assay: Antibacterial activity against mecA-negative Staphylococcus vitulinus SVMN09 by agar dilution method; format: functional; conditions: Mammaliicoccus vitulinus; summary of the method: as §1
[14] = test system: Staphylococcus vitulinus; assay: Antibacterial activity against mecA-negative Staphylococcus vitulinus SVMN10 by agar dilution method; format: functional; conditions: Mammaliicoccus vitulinus; summary of the method: as §2
[15] = test system: Staphylococcus vitulinus; assay: Antibacterial activity against mecA-negative Staphylococcus vitulinus SVMN11 by agar dilution method; format: functional; conditions: Mammaliicoccus vitulinus; summary of the method: as §1
[16] = test system: Staphylococcus vitulinus; assay: Antibacterial activity against mecA-negative Staphylococcus vitulinus SVMN12 by agar dilution method; format: functional; conditions: Mammaliicoccus vitulinus; summary of the method: as §1
[17] = test system: Staphylococcus vitulinus; assay: Antibacterial activity against mecA-negative Staphylococcus vitulinus SVMN13 by agar dilution method; format: functional; conditions: Mammaliicoccus vitulinus; summary of the method: as §2
[18] = test system: Staphylococcus vitulinus; assay: Antibacterial activity against mecA-negative Staphylococcus vitulinus SVMN14 by agar dilution method; format: functional; conditions: Mammaliicoccus vitulinus; summary of the method: as §1
[19] = test system: Mammaliicoccus lentus; assay: Antibacterial activity against mecA-negative Staphylococcus lentus ATCC 29070T by agar dilution method; format: functional; summary of the method: as §2
[20] = test system: Staphylococcus fleurettii; assay: Antibacterial activity against methicillin-resistant mecA-positive Staphylococcus fleurettii SFMP01(CCUG 43834T) by agar dilution method; format: functional; conditions: Mammaliicoccus fleurettii; summary of the method: as §1
[21] = test system: Staphylococcus fleurettii; assay: Antibacterial activity against methicillin-resistant mecA-positive Staphylococcus fleurettii SFMP02 by agar dilution method; format: functional; conditions: Mammaliicoccus fleurettii; summary of the method: as §1
[22] = test system: Staphylococcus fleurettii; assay: Antibacterial activity against methicillin-resistant mecA-positive Staphylococcus fleurettii SFMP03 by agar dilution method; format: functional; conditions: Mammaliicoccus fleurettii; summary of the method: as §1
[23] = test system: Staphylococcus fleurettii; assay: Antibacterial activity against methicillin-resistant mecA-positive Staphylococcus fleurettii SFMP04 by agar dilution method; format: functional; conditions: Mammaliicoccus fleurettii; summary of the method: as §1
[24] = test system: Staphylococcus fleurettii; assay: Antibacterial activity against methicillin-resistant mecA-positive Staphylococcus fleurettii SFMP05 by agar dilution method; format: functional; conditions: Mammaliicoccus fleurettii; summary of the method: as §1
[25] = test system: Staphylococcus fleurettii; assay: Antibacterial activity against methicillin-resistant mecA-positive Staphylococcus fleurettii SFMP06 by agar dilution method; format: functional; conditions: Mammaliicoccus fleurettii; summary of the method: as §1
[26] = test system: Staphylococcus fleurettii; assay: Antibacterial activity against methicillin-resistant mecA-positive Staphylococcus fleurettii SFMP07 by agar dilution method; format: functional; conditions: Mammaliicoccus fleurettii; summary of the method: as §1
[27] = test system: Staphylococcus fleurettii; assay: Antibacterial activity against methicillin-resistant mecA-positive Staphylococcus fleurettii SFMP08 by agar dilution method; format: functional; conditions: Mammaliicoccus fleurettii; summary of the method: as §1
[28] = test system: Staphylococcus fleurettii; assay: Antibacterial activity against mecA-negative Staphylococcus fleurettii SFMN01 by agar dilution method; format: functional; conditions: Mammaliicoccus fleurettii; summary of the method: as §2
[29] = test system: Staphylococcus fleurettii; assay: Antibacterial activity against mecA-negative Staphylococcus fleurettii SFMN02 by agar dilution method; format: functional; conditions: Mammaliicoccus fleurettii; summary of the method: as §2
[30] = Antibacterial activity against methicillin-resistant mecA-positive Staphylococcus sciuri subsp. sciuri ATCC 29062T by agar dilution method; format: functional; conditions: Mammaliicoccus sciuri; summary of the method: as §1
[31] = Antibacterial activity against methicillin-resistant mecA-positive Staphylococcus sciuri subsp. rodentium ATCC 700061T by agar dilution method; format: functional; conditions: Mammaliicoccus sciuri; summary of the method: as §1
[32] = test system: Staphylococcus vitulinus; assay: Antibacterial activity against methicillin-resistant mecA-positive Staphylococcus vitulinus SVMP01 by agar dilution method; format: functional; conditions: Mammaliicoccus vitulinus; summary of the method: as §1
[33] = test system: Staphylococcus vitulinus; assay: Antibacterial activity against methicillin-resistant mecA-positive Staphylococcus vitulinus SVMP02 by agar dilution method; format: functional; conditions: Mammaliicoccus vitulinus; summary of the method: as §1
[34] = Antibacterial activity against mecA-positive Staphylococcus sciuri subsp. carnaticus ATCC 700058T by agar dilution method; conditions: Mammaliicoccus sciuri

Row | SMILES | MIC [1] | MIC [2] | MIC [3] | MIC [4] | MIC [5] | MIC [6] | MIC [7] | MIC [8] | MIC [9] | MIC [10] | MIC [11] | MIC [12] | MIC [13] | MIC [14] | MIC [15] | MIC [16] | MIC [17] | MIC [18] | MIC [19] | MIC [20] | further results
1 | CC1(C)S[C@@H]2[C@H](NC(=O)[C@H](N)c3ccccc3)C(=O)N2[C@H]1C(=O)O [AMPICILLIN] | < 0.063 µg/mL | < 0.063 µg/mL | < 0.063 µg/mL | < 0.063 µg/mL | 0.125 µg/mL (≈ 0.358 µM) | < 0.063 µg/mL | < 0.063 µg/mL | < 0.063 µg/mL | < 0.063 µg/mL | < 0.063 µg/mL | < 0.063 µg/mL | < 0.063 µg/mL | < 0.063 µg/mL | < 0.063 µg/mL | 0.125 µg/mL (≈ 0.358 µM) | < 0.063 µg/mL | < 0.063 µg/mL | < 0.063 µg/mL | < 0.063 µg/mL | 1 µg/mL (≈ 2.86 µM) | MIC [21]: 1 µg/mL (≈ 2.86 µM); MIC [22]: 1 µg/mL (≈ 2.86 µM); MIC [23]: 1 µg/mL (≈ 2.86 µM); MIC [24]: 0.25 µg/mL (≈ 0.715 µM); MIC [25]: 1 µg/mL (≈ 2.86 µM); MIC [26]: 0.25 µg/mL (≈ 0.715 µM); MIC [27]: 1 µg/mL (≈ 2.86 µM); MIC [28]: 0.125 µg/mL (≈ 0.358 µM); MIC [29]: 0.125 µg/mL (≈ 0.358 µM); MIC [30]: 0.125 µg/mL (≈ 0.358 µM); MIC [31]: 0.125 µg/mL (≈ 0.358 µM); MIC [32]: < 0.063 µg/mL; MIC [33]: < 0.063 µg/mL; MIC [34]: 0.125 µg/mL (≈ 0.358 µM)
2 | CO[C@@]1(NC(=O)Cc2cccs2)C(=O)N2C(C(=O)O)=C(COC(N)=O)CS[C@@H]21 [CEFOXITIN] | 2 µg/mL (≈ 4.68 µM) | 1 µg/mL (≈ 2.34 µM) | 1 µg/mL (≈ 2.34 µM) | 1 µg/mL (≈ 2.34 µM) | 2 µg/mL (≈ 4.68 µM) | 1 µg/mL (≈ 2.34 µM) | 0.5 µg/mL (≈ 1.17 µM) | 1 µg/mL (≈ 2.34 µM) | 1 µg/mL (≈ 2.34 µM) | 2 µg/mL (≈ 4.68 µM) | 2 µg/mL (≈ 4.68 µM) | 0.25 µg/mL (≈ 0.585 µM) | 1 µg/mL (≈ 2.34 µM) | 0.5 µg/mL (≈ 1.17 µM) | 1 µg/mL (≈ 2.34 µM) | 1 µg/mL (≈ 2.34 µM) | 1 µg/mL (≈ 2.34 µM) | 0.5 µg/mL (≈ 1.17 µM) | 2 µg/mL (≈ 4.68 µM) | 2 µg/mL (≈ 4.68 µM) | MIC [21]: 1 µg/mL (≈ 2.34 µM); MIC [22]: 8 µg/mL (≈ 18.7 µM); MIC [23]: 4 µg/mL (≈ 9.36 µM); MIC [24]: 1 µg/mL (≈ 2.34 µM); MIC [25]: 2 µg/mL (≈ 4.68 µM); MIC [26]: 1 µg/mL (≈ 2.34 µM); MIC [27]: 2 µg/mL (≈ 4.68 µM); MIC [28]: 2 µg/mL (≈ 4.68 µM); MIC [29]: 2 µg/mL (≈ 4.68 µM); MIC [30]: 2 µg/mL (≈ 4.68 µM); MIC [31]: 2 µg/mL (≈ 4.68 µM); MIC [32]: 2 µg/mL (≈ 4.68 µM); MIC [33]: 1 µg/mL (≈ 2.34 µM); MIC [34]: 2 µg/mL (≈ 4.68 µM)
